42 compounds from ChEMBL document CHEMBL1148278 (J Med Chem, 2004) can be followed below.

The target of data set [1] is NAD-dependent histone deacetylase SIR2 (Saccharomyces cerevisiae S288c) (UniProt P06700). The data set is described as follows: Sirtuin 2 inhibitory activity and was reported as minimum growth-stimulating concentration in Saccharomyces cerevisiae. In short, it runs like this: (§1)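 Telomeric-silencing growth assay in S. cerevisiae UCC2210 (adh4::URA3-TEL VII-L), ca. 13 500 cells/well, in synthetic complete medium lacking uracil. Compound at 150 μM to 73 nM final, DMSO ≤2%, 30 °C for about 40–48 h. OD660 read, initial background subtracted. MGC is the concentration giving 10% of the reference maximal growth. Triplicate, ±1 SD.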

A further data set concerns the target Saccharomyces cerevisiae. In words: Toxicity against Saccharomyces cerevisiae assessed as growth inhibition in complete medium.
Data set [2] concerns the target NAD-dependent histone deacetylase SIR2 (Saccharomyces cerevisiae S288c) (UniProt P06700). The data set is described as follows: In vitro inhibition of sirtuin 2 was evaluated using yeast whole cell lysates at 75 uM; values are per cent of control.
For data set [3] the target is unchanged. In words: Selectivity index was reported as the ratio of the MGC to IC50 value.
A short description of data set [4]: Half-life period was determined. Type of data set: ADME. The method in brief:
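Hydrolysis followed by HPLC at 280 nm. 100 μM compound, made from 30 mM DMSO stock, in complete medium lacking uracil (pH 4.2-4.3, unadjusted). Half-life derived from the pseudo-first-order hydrolysis rate constant.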

Data set [5] concerns the target NAD-dependent histone deacetylase SIR2 (Saccharomyces cerevisiae S288c) (UniProt P06700). The data set is described as follows: Tested for Sirtuin 2 inhibitory activity and was reported as minimum growth-stimulating concentration in Saccharomyces cerevisiae. The method in brief: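 Cell-based telomeric silencing read-out in yeast strain UCC2210 (Mata ppr1 adh4::URA3-TEL VII-L), about 13 500 cells per well, grown in synthetic complete medium lacking uracil. Compounds tested at 150 µM to 73 nM, with at most 2% DMSO. Incubation at 30 °C for about 40–48 h. Growth read as OD660 minus initial background. MGC is the concentration giving 10% of reference maximal growth. Triplicate, ±1 SD.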

Data set [6] shares this target. The data set is described as follows: Tested for Sir2 inhibitory activity and was reported as minimum growth-stimulating concentration in Saccharomyces cerevisiae. The method in brief:
as §1

Sequence of NAD-dependent histone deacetylase SIR2 (Saccharomyces cerevisiae S288c) (P06700 whole entry): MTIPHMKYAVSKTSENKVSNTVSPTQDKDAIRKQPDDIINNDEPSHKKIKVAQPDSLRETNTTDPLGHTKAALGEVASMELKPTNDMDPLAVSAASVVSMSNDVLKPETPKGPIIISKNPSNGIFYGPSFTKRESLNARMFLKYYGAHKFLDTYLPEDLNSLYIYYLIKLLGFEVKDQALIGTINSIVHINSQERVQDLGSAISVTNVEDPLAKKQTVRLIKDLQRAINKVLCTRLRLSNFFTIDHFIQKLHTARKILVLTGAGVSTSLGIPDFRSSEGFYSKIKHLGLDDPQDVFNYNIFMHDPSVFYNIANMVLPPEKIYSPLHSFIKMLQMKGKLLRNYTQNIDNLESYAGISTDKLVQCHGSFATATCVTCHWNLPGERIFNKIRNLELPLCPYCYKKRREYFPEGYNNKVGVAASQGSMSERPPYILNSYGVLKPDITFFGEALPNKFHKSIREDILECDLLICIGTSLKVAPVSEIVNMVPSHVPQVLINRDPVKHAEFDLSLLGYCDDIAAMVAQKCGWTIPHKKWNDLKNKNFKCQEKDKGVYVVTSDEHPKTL

The IC50 is the concentration that inhibits the measured activity by half. Broadly, the residual activity is the share of the control activity or signal that is left under treatment. Read a high residual activity as a small loss of activity. With `CCN(CC)C(=O)CCc1c(O)ccc2ccccc12`, the MGC in data set [1] was greater than 150 µM. Moreover, the IC50 on Saccharomyces cerevisiae came to 125 µM. This compound yielded a residual activity in data set [2] of 88%.

In turn, `O=C1CCc2c(c(OCc3ccccc3)cc3ccccc23)O1` displayed an MGC in data set [1] of 0.97 µM. Further, the SI in data set [3] was 29. Moreover, on Saccharomyces cerevisiae, the 50% inhibitory concentration (IC50) was found to be 27 µM. Further, the residual activity in data set [2] was 17%.

`O=C1CCc2c(ccc3ccc4c(c23)CCC(=O)O4)O1`: in data set [1], the MGC was greater than 150 µM. For the same compound, the IC50 at Saccharomyces cerevisiae is no less than 150 µM.

In turn, `C=CCC1Cc2c(ccc3ccccc23)OC1=O` (configuration not stated) had an MGC in data set [1] greater than 150 µM. Further, the residual activity in data set [2] turned out to be 86%.

With `CC(C)(C)OC(=O)NCCOCCOc1cc2ccccc2c2c1OC(=O)CC2`, in data set [1], the MGC was found to be 6.4 µM. For the same compound, the SI in data set [3] was 13. Further, the IC50 at Saccharomyces cerevisiae turned out to be 86 µM.

In data set [1], `O=C1CCc2c(ccc3cc(O)ccc23)O1` registered an MGC of 38 µM. In data set [3], the SI was greater than 39. For the same compound, the IC50 on Saccharomyces cerevisiae was no less than 150 µM. In addition, the residual activity in data set [2] came to 85%.

For the compound `O=C1CCc2c(c(O)cc3ccccc23)O1`, the MGC in data set [1] was 0.69 µM. Moreover, the SI in data set [3] was determined as 161. For the same compound, the IC50 at Saccharomyces cerevisiae was 111 µM.

For `O=C1Cc2ccccc2O1`, the MGC in data set [1] stood at 24 µM. Also, the SI in data set [3] is greater than 6. Also, the IC50 at Saccharomyces cerevisiae was no less than 150 µM. The same compound came in with a residual activity in data set [2] of 89%.

For the compound `COC(=O)CCc1c(O)ccc2ccccc12`, the MGC in data set [1] was found to be 5.2 µM. In data set [2], the residual activity turned out to be 75%.

`COc1cccc2c3c(ccc12)OC(=O)CC3`: the MGC in data set [1] came out at 5.5 µM.

In turn, `CNC(=O)CCc1c(O)ccc2ccccc12` came in with an MGC in data set [1] of 5.8 µM. Further, the SI in data set [3] is greater than 26. Also, on Saccharomyces cerevisiae, the half-inhibitory concentration (IC50) is no less than 150 µM.

As usually defined, the half-life is how long it takes for the measured level to halve. High values mean slow loss, low ones fast loss. For the compound `O=C1CCCc2c(ccc3ccccc23)O1`, in data set [4], the half-life was 49.5 h. This compound also came in with an MGC in data set [1] greater than 150 µM. Besides, the IC50 on Saccharomyces cerevisiae was found to be 12 µM. The residual activity in data set [2] is 82%.

`O=C1Cc2c(ccc3ccccc23)O1` gave a half-life in data set [4] of 12.2 h. In data set [1], this compound showed an MGC greater than 150 µM. For the same compound, the IC50 at Saccharomyces cerevisiae is 59 µM.

As for `CC(C)CC1Cc2c(ccc3ccccc23)OC1=O` (configuration not stated), in data set [1], the MGC is greater than 150 µM.

With `COc1cc2ccccc2c2c1OC(=O)CC2`, the MGC in data set [1] was found to be 1.5 µM. The SI in data set [3] stood at 85. Also, the IC50 at Saccharomyces cerevisiae amounted to 128 µM.

For the compound `O=C1CCc2c(ccc3ccc(O)cc23)O1`, in data set [1], the MGC was 48 µM. Further, the SI in data set [3] was determined as 3. Moreover, at Saccharomyces cerevisiae, the IC50 stood at 134 µM.

In the case of `O=C(COc1cccc2ccccc12)ON1C(=O)CCC1=O`, the MGC in data set [1] was greater than 150 µM. Besides, the half-inhibitory concentration (IC50) at Saccharomyces cerevisiae is no less than 150 µM.

With `O=C1CCc2ccc3c(O)cccc3c2O1`, the MGC in data set [1] came to 21 µM. Besides, in data set [3], the SI was greater than 7. In addition, the IC50 on Saccharomyces cerevisiae is no less than 150 µM.

In turn, `O=C1CCc2c(c3c(c4ccccc24)CCC(=O)O3)O1` yielded an MGC in data set [1] of 4.9 µM. Also, in data set [3], the SI is 18. The IC50 on Saccharomyces cerevisiae amounted to 89 µM. The compound further had a residual activity in data set [2] of 80%.

With `O=C1CCc2c(ccc3ccccc23)O1` [SPLITOMICIN], the half-life in data set [4] is 7.5 h. Also, the MGC in data set [5] worked out at 0.49 µM. Besides, the residual activity in data set [2] worked out at 66%.

`O=c1ccc2c(ccc3ccccc32)o1` registered a half-life in data set [4] greater than 100 h. This compound came in with an MGC in data set [1] greater than 150 µM. In addition, the IC50 on Saccharomyces cerevisiae is 86 µM. The same compound yielded a residual activity in data set [2] of 73%.

Regarding `O=C1OC(=O)c2cccc3cccc1c23`, the MGC in data set [1] was greater than 150 µM. The compound also gave a residual activity in data set [2] of 94%.

`O=C1CCc2c(ccc3ccccc23)S1` had a half-life in data set [4] of 13 h. The MGC in data set [1] was greater than 150 µM. Besides, the IC50 on Saccharomyces cerevisiae is 25 µM.

In the case of `O=C1CC(c2ccccc2)c2c(ccc3ccccc23)O1` (configuration not stated), the MGC in data set [1] was greater than 150 µM. The compound also yielded a residual activity in data set [2] of 90%.

`COc1ccc2ccc3c(c2c1)CCC(=O)O3` displayed an MGC in data set [1] greater than 150 µM.

Compound `O=C1CCc2c(ccc3c(O)cccc23)O1` showed an MGC in data set [1] of 16 µM. For the same compound, the SI in data set [3] is greater than 107. In addition, the IC50 at Saccharomyces cerevisiae is no less than 150 µM.

In data set [6], `O=c1ccc2ccccc2o1` returned an MGC greater than 150 µM. The residual activity in data set [2] was 74%.

In the case of `O=C1CCc2ccccc2O1`, in data set [1], the MGC worked out at 0.85 µM. In data set [2], the residual activity turned out to be 15%.

`CC1Cc2c(ccc3ccccc23)OC1=O` (configuration not stated) registered an MGC in data set [1] of 5.4 µM. Also, the SI in data set [3] was determined as 10. Moreover, the IC50 at Saccharomyces cerevisiae amounted to 52 µM. In addition, in data set [2], the residual activity was 94%.

Compound `O=C1CCc2ccc3ccccc3c2O1` gave a half-life in data set [4] of 6.9 h. For the same compound, the MGC in data set [1] amounted to 2.4 µM. Besides, in data set [3], the SI turned out to be 27. For the same compound, the IC50 at Saccharomyces cerevisiae turned out to be 65 µM. This compound returned a residual activity in data set [2] of 87%.

`O=C(O)CCc1c(O)ccc2ccccc12` gave an MGC in data set [1] greater than 150 µM. Further, on Saccharomyces cerevisiae, the IC50 was no less than 150 µM. The compound further registered a residual activity in data set [2] of 87%.

`COc1ccc2c3c(ccc2c1)OC(=O)CC3`: in data set [1], the MGC worked out at 13.8 µM. Also, the SI in data set [3] was found to be 5. Further, the IC50 at Saccharomyces cerevisiae came to 73 µM. Also, in data set [2], the residual activity came to 84%.

Take `O=C1CCc2c(ccc3ccccc23)N1`: in data set [4], the T1/2 entry is on record as “No hydrolysis obsd”. The compound also yielded an MGC in data set [1] greater than 150 µM. In addition, the IC50 at Saccharomyces cerevisiae is no less than 150 µM. In data set [2], this compound showed a residual activity of 92%.

The compound `OCCCc1c(O)ccc2ccccc12` registered an MGC in data set [1] greater than 150 µM. On Saccharomyces cerevisiae, the IC50 was no less than 150 µM. The compound further registered a residual activity in data set [2] of 88%.

In the case of `O=C1CCc2c(c3oc(=O)ccc3c3ccccc23)O1`, the MGC in data set [6] turned out to be 5.1 µM. Besides, the SI in data set [3] is greater than 29. At Saccharomyces cerevisiae, the IC50 is no less than 150 µM. This compound also yielded a residual activity in data set [2] of 83%.

`O=C1CCCc2c1ccc1ccccc21` displayed an MGC in data set [1] greater than 150 µM. Also, the IC50 on Saccharomyces cerevisiae was 81 µM.

In turn, `NC(=O)CCc1c(O)ccc2ccccc12` showed an MGC in data set [1] of 0.79 µM. Moreover, the SI in data set [3] stood at 158. Moreover, on Saccharomyces cerevisiae, the IC50 stood at 125 µM. Also, in data set [2], the residual activity is 80%.

Compound `COc1cc2c(c3ccccc13)CCC(=O)O2` returned an MGC in data set [1] of 1.8 µM. In addition, the SI in data set [3] came to 24. For the same compound, the IC50 at Saccharomyces cerevisiae turned out to be 44 µM.

For `CCOC(=O)C1Cc2c(ccc3ccccc23)OC1=O` (configuration not stated), the MGC in data set [1] is greater than 150 µM. Besides, on Saccharomyces cerevisiae, the IC50 was no less than 150 µM. For the same compound, the residual activity in data set [2] was 66%.

With `O=C1CCc2c(ccc3c4c(ccc23)OC(=O)CC4)O1`, in data set [1], the MGC was greater than 150 µM. The residual activity in data set [2] was 87%.

The compound `O=C1CCc2c(cc(O)c3ccccc23)O1` displayed an MGC in data set [1] of 11 µM.

On to `O=C1CCc2cc3ccccc3cc2O1`, for which, in data set [1], the MGC was 15 µM. Further, the SI in data set [3] was determined as 10. Further, at Saccharomyces cerevisiae, the IC50 was no less than 150 µM. In data set [2], the residual activity was 85%.
